Data set [1] relates to Quadruplex DNA. The experiment in a line: Binding affinity to mito 132 G4 DNA (unknown origin) at 5 uM by fluorescence titration based analysis. In kind it is nucleic-acid assay. In a few lines:
(§1)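 Oligonucleotides were pre-annealed at 95 °C for 10 min, then cooled slowly. Ligand (5 uM) was mixed with 20 uM DNA in buffer. Emission was collected over 550–800 nm, and enhancement was taken at 650 nm as F/F0.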

The subject of data set [2] is Quadruplex DNA. In words: Binding affinity to mito 56 G4 DNA (unknown origin) at 5 uM by fluorescence titration based analysis. Format: nucleic-acid assay. In a few lines:
as §1

Data set [3] relates to HFF-1. In words: (§2) Antiproliferative activity against human HFF-1 cells measured after 48 hrs by MTT assay. In kind it is toxicity, cell-based. The following applies: hff-1, 48 h, time 48 hrs. The procedure, abridged:
(§3)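 Cells exposed to the ligands for 48 h. Viability was read by MTT, and the IC50 was derived from the response.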
In general terms: Formazan colour is commonly taken as a measure of viable cells.

Data set [4] deals with Quadruplex DNA. In words: Binding affinity to mito 05-15 G4 DNA (unknown origin) at 5 uM by fluorescence titration based analysis. Format: nucleic-acid assay. In a few lines: as §1
In data set [5] the test system is Quadruplex DNA. In words: Binding affinity to mito 29 G4 DNA (unknown origin) at 5 uM by fluorescence titration based analysis. Format: nucleic-acid assay. The procedure, abridged: as §1
Data set [6] can be described thus: Drug uptake in living human HCT-116 cells assessed as increase in fluorescent signal in subnuclear region at 4 uM incubated for 1 hrs by Hoechst33342 staining based analysis. In kind it is ADME, cell-based. The following applies: hct-116, 1 h.
Data set [7] deals with Quadruplex DNA. In words: Binding affinity to mito 81 G4 DNA (unknown origin) at 5 uM by fluorescence titration based analysis. In kind it is nucleic-acid assay. In a few lines: (§4)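 Fluorescence titration in buffer. Ligand at 5 uM mixed with 20 uM pre-annealed DNA (95 °C for 10 min, slow cooling). Emission collected at 550-800 nm and monitored at 650 nm. Result reported as fold enhancement F/F0 over ligand alone.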

Data set [8] deals with Quadruplex DNA. In words: Binding affinity to mito 05-18 G4 DNA (unknown origin) at 5 uM by fluorescence titration based analysis. In kind it is nucleic-acid assay. In a few lines: as §1
The nature of data set [9]: Drug uptake in living human HCT-116 cells at 4 uM incubated for 1 hrs by Hoechst33342 staining based analysis. In kind it is ADME, cell-based. The following applies: hct-116, 1 h.
Data set [10] concerns Quadruplex DNA. The experiment in a line: Binding affinity to mito 78 G4 DNA (unknown origin) at 5 uM by fluorescence titration based analysis. In kind it is nucleic-acid assay. In a few lines: as §4
Data set [11] relates to BJ. In words: (§5) Antiproliferative activity against human BJ cells measured after 48 hrs by MTT assay. The following applies: bj, 48 h. In kind it is toxicity, cell-based. In a few lines:
as §3

Data set [12] has as its system HCT-116. In words: Antiproliferative activity against human HCT-116 cells measured after 48 hrs by MTT assay. To be noted: for IC50: HCT-116, 48 h. Format: functional, cell-based. The procedure, abridged: as §3
Data set [13] concerns HeLa. The experiment in a line: Antiproliferative activity against human HeLa cells measured after 48 hrs by MTT assay. Format: functional, cell-based. In a few lines: as §3
Data set [14] relates to LoVo. In words: Antiproliferative activity against human LoVo cells measured after 48 hrs by MTT assay. Format: functional, cell-based. The procedure, abridged:
as §3

Data set [15] deals with Quadruplex DNA. The experiment in a line: Binding affinity to mito 55 G4 DNA (unknown origin) assessed as dissociation constant measured upto 450 secs by surface plasmon resonance assay. Format: nucleic-acid assay. In a few lines: (§6)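 Surface plasmon resonance in buffer at 25 °C. Four G4-mtDNAs (Mito 78, Mito 55, Mito 29, Mito 0.5-16) and the hairpin HP19 served as substrates. Kd was derived from the sensorgrams.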
Background: SPR reads the build-up and loss of mass on a sensor chip optically.

A short description of data set [16]: as §2. In kind it is toxicity, cell-based. The following applies: HFF-1 cells. The procedure, abridged:
as §3

Data set [17] concerns the target Quadruplex DNA. In words: Binding affinity to mito 29 G4 DNA (unknown origin) assessed as dissociation constant measured upto 450 secs by surface plasmon resonance assay. In kind it is nucleic-acid assay. In a few lines: as §6
Data set [18] has as its system HepG2. The experiment in a line: Antiproliferative activity against human HepG2 cells measured after 48 hrs by MTT assay. In kind it is functional, cell-based. To be noted: HepG2, 48 h. The procedure, abridged: as §3
Data set [19] concerns MDA-MB-231. In words: Antiproliferative activity against human MDA-MB-231 cells measured after 48 hrs by MTT assay. In kind it is functional, cell-based. The following applies: MDA-MB-231, 48 h. The procedure, abridged:
as §3

Data set [20] has as its target DNA. In words: Binding affinity to HP19 DNA (non-G4 DNA) (unknown origin) assessed as dissociation constant measured upto 450 secs by surface plasmon resonance assay. Format: nucleic-acid assay. The procedure, abridged:
as §6

For data set [21], the target named is Quadruplex DNA. In words: Binding affinity to mito 78 G4 DNA (unknown origin) assessed as dissociation constant measured upto 450 secs by surface plasmon resonance assay. In kind it is nucleic-acid assay.
In data set [22] the test system is PANC-1. In words: Antiproliferative activity against human PANC-1 cells measured after 48 hrs by MTT assay. In kind it is functional, cell-based. The following applies: PANC-1, 48 h. The procedure, abridged: as §3
Data set [23] is described as follows: as §5. In kind it is toxicity, cell-based. To be noted: BJ cells. The procedure, abridged:
as §3

Data set [24] has as its target Quadruplex DNA. In words: Binding affinity to mito 0.5-16 G4 DNA (unknown origin) assessed as dissociation constant measured upto 450 secs by surface plasmon resonance assay. In kind it is nucleic-acid assay. The procedure, abridged: as §6

Calls of active or inactive are those of the source. No cut-off for these calls is given here.

For orientation: IC50 means the concentration at which inhibition is half-maximal. High values mean a need for much substance, low ones inhibition by little substance. The Kd is a measure of binding affinity in units of concentration.

`C[n+]1c(/C=C/c2ccc(N3CCCCC3)cc2)ccc2ccccc21.[I-]`: the outcome in data set [1], in [2], in data set [4], in data set [5], in data set [7] and in data set [8] was Active. The outcome in data set [10] was Active. The Activity result in data set [3] and in [11] was “Toxic” throughout. Also, the Drug uptake result in data set [6] is listed as “Active”; in data set [9] it was “Not Active”. In addition, the result in data set [12] was inactive.
In the case of `C(=C\c1ccc2ccccc2[n+]1CCCCCCCC[n+]1c(/C=C/c2ccc(N3CCOCC3)cc2)ccc2ccccc21)/c1ccc(N2CCOCC2)cc1`, the IC50 in data set [13] was greater than 40 µM; in [14], 35.4 µM; in data set [18], greater than 40 µM; in data set [19], greater than 40 µM; in [22] it was greater than 40 µM; in data set [12], 29.2 µM. Also, the dissociation constant (Kd) in data set [15] was 0.47 µM; in [17], 0.24 µM; in data set [20], 1.86 µM; in data set [21], 0.12 µM; in data set [24], 0.28 µM. Further, the 50% inhibitory concentration (IC50) at 48 h in data set [16] and in data set [23] was greater than 40 µM each time.
As for `CCCC[n+]1c(/C=C/c2ccc(N3CCCCC3)cc2)ccc2ccccc21.[I-]`, the outcome in [1], in data set [2], in data set [4], in data set [5], in [7] and in data set [8] was Active. Also, the result in data set [10] was Active. The Activity result in data set [3] and in data set [11] was “Toxic” each time. Moreover, the Drug uptake result in data set [6] was “Active”; in data set [9] it was “Not Active”. In addition, the outcome in data set [12] was inactive.
With `CN(C)c1ccc(/C=C/c2ccc3ccccc3[n+]2CCCCCCCC[n+]2c(/C=C/c3ccc(N(C)C)cc3)ccc3ccccc32)cc1`, the IC50 is 29.5 µM in data set [13]; 15.4 µM in data set [14]; greater than 40 µM in data set [18]; greater than 40 µM in data set [19]; greater than 40 µM in data set [22]; 17.2 µM in data set [12]. The Kd in data set [15] is 0.13 µM; in data set [17], 0.14 µM; in [20], greater than 2 µM; in data set [21], 0.03 µM; in [24], 0.11 µM. Further, the IC50 at 48 h in data set [16] is 22.7 µM; in [23] it was greater than 40 µM.
On to `C(=C\c1ccc2ccccc2[n+]1CCCCCCCC[n+]1c(/C=C/c2ccccc2)ccc2ccccc21)/c1ccccc1`, for which the IC50 in [13], in [14], in [18], in data set [19], in data set [22] and in data set [12] was greater than 40 µM throughout. Also, the dissociation constant Kd in [15] is 0.58 µM; in [17], 0.5 µM; in [20], greater than 2 µM; in [21] it was 0.29 µM; in data set [24], 1.02 µM. The concentration for half-maximal inhibition (IC50) at 48 h in data set [16] is 28.3 µM; in [23] it was greater than 40 µM.
With `CSc1ccc(/C=C/c2ccc3ccccc3[n+]2CCCCCCCC[n+]2c(/C=C/c3ccc(SC)cc3)ccc3ccccc32)cc1`, the IC50 in [13] is greater than 40 µM; in data set [14] it was greater than 40 µM; in data set [18], greater than 40 µM; in [19] it was greater than 40 µM; in data set [22] it was greater than 40 µM; in data set [12] it was 24.7 µM. The Kd was 0.46 µM in data set [15]; 0.34 µM in data set [17]; greater than 2 µM in [20]; 0.05 µM in data set [21]; 0.15 µM in data set [24]. In addition, the concentration for half-maximal inhibition (IC50) at 48 h was 34.7 µM in data set [16] and greater than 40 µM in [23].
Take `C(=C\c1ccc2ccccc2[n+]1CCCCCCCC[n+]1c(/C=C/c2c[nH]c3ccccc23)ccc2ccccc21)/c1c[nH]c2ccccc12`: the IC50 in data set [13] is 23.3 µM; in [14] it was greater than 40 µM; in [18], greater than 40 µM; in data set [19], greater than 40 µM; in data set [22], greater than 40 µM; in data set [12], 19.8 µM. Further, the Kd in [15] is 0.61 µM; in data set [17], 0.23 µM; in data set [20] it was greater than 2 µM; in data set [21] it was 0.08 µM; in data set [24] it was 0.25 µM. Moreover, the IC50 at 48 h in data set [16] and in data set [23] was greater than 40 µM in each case.
For the molecule `Cc1ccc(/C=C/c2ccc3ccccc3[n+]2CCCCCCCC[n+]2c(/C=C/c3ccc(C)cc3)ccc3ccccc32)cc1`, the IC50 in [13] was greater than 40 µM; in data set [14], greater than 40 µM; in data set [18] it was greater than 40 µM; in data set [19] it was greater than 40 µM; in data set [22], greater than 40 µM; in data set [12], 27.4 µM. In addition, the Kd in data set [15] was 0.91 µM; in data set [17], 0.72 µM; in data set [20], greater than 2 µM; in [21], 0.07 µM; in [24] it was 1.17 µM. In addition, the IC50 at 48 h in data set [16] and in data set [23] was greater than 40 µM each time.
Turning to `C(=C\c1ccc2ccccc2[n+]1CCCCCCCC[n+]1c(/C=C/c2ccc(N3CCCC3)cc2)ccc2ccccc21)/c1ccc(N2CCCC2)cc1`, the IC50 is 22.1 µM in [13]; 15 µM in data set [14]; greater than 40 µM in data set [18]; greater than 40 µM in data set [19]; 20.5 µM in data set [22]; 5.4 µM in data set [12]. Besides, the equilibrium dissociation constant (Kd) was 0.17 µM in data set [15]; 0.15 µM in [17]; greater than 2 µM in data set [20]; 0.13 µM in data set [21]; 0.41 µM in data set [24]. The concentration for half-maximal inhibition (IC50) at 48 h in data set [16] was determined as 31.1 µM; in [23], 31.4 µM.
For `CCn1c2ccccc2c2cc(/C=C/c3ccc4ccccc4[n+]3CCCCCCCC[n+]3c(/C=C/c4ccc5c(c4)c4ccccc4n5CC)ccc4ccccc43)ccc21`, the IC50 in data set [13] was 32.1 µM; in data set [14] it was greater than 40 µM; in [18], 25.3 µM; in data set [19], greater than 40 µM; in data set [22], greater than 40 µM; in [12], 8.5 µM. Besides, the dissociation constant Kd in [15] was 0.52 µM; in data set [17], 0.21 µM; in [20], greater than 2 µM; in data set [21] it was 0.02 µM; in [24], 0.96 µM. The IC50 at 48 h in data set [16] and in [23] was greater than 40 µM throughout.
Take `C(=C\c1ccc2ccccc2[n+]1CCCCCCCC[n+]1c(/C=C/c2cc3ccccc3[nH]2)ccc2ccccc21)/c1cc2ccccc2[nH]1`: the 50% inhibitory concentration (IC50) in data set [13] is 34.6 µM; in [14] it was greater than 40 µM; in [18], 37.3 µM; in data set [19] it was greater than 40 µM; in data set [22] it was greater than 40 µM; in data set [12], 8 µM. Also, the dissociation constant Kd in [15] was 0.22 µM; in data set [17], 0.14 µM; in [20], greater than 2 µM; in [21] it was 1.84 µM; in data set [24], greater than 2 µM. For the same molecule, the IC50 at 48 h in data set [16] and in [23] was greater than 40 µM throughout.
